Key:
[1] = cited from earlier work
[2] = system: cytochrome P450 (CYP); details: cited from earlier work
[3] = Part III safety assessment; type: in vivo, human
Outline: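 Safety monitored under ICH-GCP in each part (single 10–300 mg; alternate-day 100–300 mg; 150 mg fasted/fed crossover). Assessments: adverse events coded with MedDRA version 18.0, clinical examinations, frequent vital signs, 12-lead ECGs, clinical laboratory tests, and continuous ECG for 24 h post-dose in parts I and II. Post-dose vs baseline compared by paired two-sided t test, α = 0.05.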

In the case of `O=C(O)CNC(=O)c1c(O)c2ccccc2n(OCC2CC2)c1=O` [ZYAN1], the “effect of acute and chronic kidney failure models on pharmacokinetics” value ([1]; rats vs normal control rats) is listed as “did not alter the pharmacokinetics”, the “increase in the exposure after complete removal of both kidneys” value ([1]; rats) is listed as 2 fold and the “potential for cytochrome P450 (CYP)-mediated drug–drug interactions” value [2] is listed as “minimal potential”. For the same compound, the “Adverse events (Test)” value ([3]; Food and sex effect 150 mg panel) was “Palpitation, cellulitis, back pain, musculoskeletal pain, head discomfort, headache (2), folliculitis, cellulitis” and the “total AEs reported” value ([3]; part III crossover, 150 mg) was 11.
